Series [1] is described as follows: Half-life at pH 7.4 in rat 10% brain homogenate. Format: ADME. The method, boiled down:
(§1)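 Fresh rat whole blood, or rat brain homogenized to 10% (w/v) in pH 7.4 phosphate buffer (1/20 M), spiked from DMSO stock to 40 μM final and held at 37 °C. Timed samples were extracted three times with 8% DMSO in acetonitrile, centrifuged, filtered and analyzed by HPLC. Pseudo-first-order rate constants came from log peak height versus time. Values are means of two determinations.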

Series [2] can be described thus: Half-life at pH 7.4 in rat blood. Type of series: ADME, organism-based. The method, boiled down:
as §1

Series [3] in a line: Half-life in phosphate buffer (0.05 M, mu = 0.15) at 30 degree Celsius with pH 6.15. Type of series: ADME. The method, boiled down: (§2)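 DMSO stock added to 10 mL phosphate buffer (0.05 M, μ = 0.15) at the stated pH. Timed samples were analyzed by HPLC, with UV detection at 360 nm for dihydro CDS forms and 260 nm for quaternary salts. Pseudo-first-order disappearance rate constants came from linear regression of log peak height versus time, and half-lives were derived from them.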

A short description of series [4]: Half-life in phosphate buffer (0.05 M, mu = 0.15) at 30 degree Celsius with pH 6.93. Format: ADME. The method, boiled down: as §2
Series [5] in a line: Half-life in phosphate buffer (0.05 M, mu = 0.15) at 30 degree Celsius with pH 7.45. Type of series: ADME. The method, boiled down:
as §2

Series [6] in a line: Half-life in phosphate buffer (0.05 M, mu = 0.15) at 30 degree Celsius with pH 7.79. Type of series: ADME. The method, boiled down:
as §2

The nature of series [7]: Second-order oxidation rate constant determined using ferricyanide. Format: ADME. The method, boiled down:
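Chemical oxidation with ferricyanide was run under pseudo-first-order conditions, with Fe(CN)6^3- in large excess over the CDS and pH held constant. Pseudo-first-order rates were measured at several ferricyanide concentrations, and the second-order constant (M^-1 s^-1) was derived from them.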

A short description of series [8]: Half-life in phosphate buffer (0.05 M, mu = 0.15) at 30 degree Celsius with pH 8.14. Format: ADME. The method, boiled down: as §2
The nature of series [9]: Lipophilicity was determined by reversed-phase HPLC. Particulars: extrapolated to 100% water.
The nature of series [10]: (§3) Concentration of compound after 5 minutes in rabbit blood. Type of series: ADME, organism-based, Oryctolagus cuniculus.
The nature of series [11]: Concentration of compound after 10 minutes in rabbit blood. Type of series: ADME, organism-based, Oryctolagus cuniculus.
The species entered for series [12] is Rattus norvegicus. Kind of series: Concentration of compound after 3 minutes in rat blood. Format: functional, organism-based.
The nature of series [13]: Half-life in phosphate buffer (0.05 M, mu = 0.15) at 30 degree Celsius with pH 6.07. Type of series: ADME. The method, boiled down: as §2
Series [14] can be described thus: Half-life in phosphate buffer (0.05 M, mu = 0.15) at 30 degree Centigrade with pH 6.88. Type of series: ADME. The method, boiled down: as §2
Series [15] in a line: Half-life in phosphate buffer (0.05 M, mu = 0.15) at 30 degree Celsius with pH 7.43. Format: ADME. The method, boiled down:
as §2

A short description of series [16]: Half-life in phosphate buffer (0.05 M, mu = 0.15) at 30 degree Celsius with pH 7.73. Format: ADME. The method, boiled down:
as §2

Series [17] is filed under the species Homo sapiens. Kind of series: Half-life at pH 7.4 in human blood; Compound insoluble. Format: ADME, organism-based. The method, boiled down: (§4)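 Freshly collected rabbit or human whole blood, spiked from DMSO stock to 40 μM final and kept at 37 °C. Timed samples were extracted three times with 8% DMSO in acetonitrile, centrifuged, filtered and analyzed by HPLC. Pseudo-first-order rate constants came from linear regression of log peak height versus time.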

The species entered for series [18] is Oryctolagus cuniculus. Description: Half-life at pH 7.4 in rabbit blood; Compound insoluble. Type of series: ADME, organism-based. The method, boiled down:
as §4

A short description of series [19]: Half-life in phosphate buffer (0.05 M, mu = 0.15) at 30 degree Celsius with pH 8.05. Format: ADME. The method, boiled down:
as §2

Series [20] can be described thus: Half-life at pH 7.4 in human blood. Type of series: ADME, organism-based. The method, boiled down: as §4
Series [21] in a line: Half-life at pH 7.4 in rabbit blood. Type of series: ADME, organism-based, Oryctolagus cuniculus. The method, boiled down:
as §4

For series [22], the species on record is Oryctolagus cuniculus. Kind of series: Concentration of compound after 10 min in rabbit brain. Format: functional, organism-based. The method, boiled down:
(§5)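 Oxacillin at 20 mg/kg, or an equimolar dose of its CDS, given i.v. to male Sprague-Dawley rats (tail vein) or male New Zealand albino rabbits (ear vein). Vehicle was water/ethanol/propylene glycol at 20 mg/mL. Samples were rat trunk blood after decapitation or rabbit ear-vein blood, with brain removed and frozen. Oxacillin was assayed by B. subtilis ATCC 6633 paper-disk diffusion and by HPLC. Values are means of two determinations.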

The species entered for series [23] is Oryctolagus cuniculus. Described as §3. Format: functional, organism-based. The method, boiled down:
as §5

For series [24], the species on record is Oryctolagus cuniculus. Description: Concentration of compound after 5 minutes in rabbit brain. Type of series: functional, organism-based. The method, boiled down:
as §5

The species entered for series [25] is Oryctolagus cuniculus. Description: Concentration of compound after 10 min in rabbit blood. Type of series: functional, organism-based. The method, boiled down: as §5
The species named for series [26] is Rattus norvegicus. Kind of series: Concentration of compound after 3 minutes in rat brain. Type of series: functional, organism-based. The method, boiled down: as §5
Series [27] in a line: Half-life in phosphate buffer (0.05 M, mu = 0.15) at 30 degree Celsius and pH 6.15. Format: ADME. The method, boiled down: as §2
Series [28] in a line: Half-life in phosphate buffer (0.05 M, mu = 0.15) at 30 degree Celsius and pH 6.93. Format: ADME. The method, boiled down: as §2
The nature of series [29]: Half-life in phosphate buffer (0.05 M, mu = 0.15) at 30 degree Celsius and pH 7.45. Type of series: ADME. The method, boiled down:
as §2

The half-life is the time in which the quantity being followed falls by half. Low values mean rapid decline, high ones slow decline. For the compound `Cc1onc(-c2ccccc2Cl)c1C(=O)NC1C(=O)N2C1SC(C)(C)[C@@H]2C(=O)OCOC(=O)C1=CN(C)C=CC1` (some centres not stated), the half-life in series [1] turned out to be 10 min; in series [2], 3.8 min; in series [3], 350 min; in series [4], 506 min; in [5] it was 377 min; in series [6], 305 min. The compound further had a half-life in series [8] of 165 min. The compound also displayed a ko in series [7] of 0.36 M⁻¹ s⁻¹. Besides, the Log k in series [9] is reported as 3.06.

In series [10], `Cc1onc(-c2ccccc2)c1C(=O)N[C@@H]1C(=O)N2[C@@H]1SC(C)(C)[C@@H]2C(=O)[O-].[Na+]` came in with a concentration at 5 min of 15300 ng/mL. The concentration at 10 min in series [11] amounted to 9100 ng/mL. This compound returned a Concentration in series [12] of 41.1 µg/mL. In series [9], the Log k is reported as 1.868.

Take `Cc1onc(-c2c(Cl)cccc2Cl)c1C(=O)NC1C(=O)N2C1SC(C)(C)[C@@H]2C(=O)OCOC(=O)c1ccc[n+](C)c1.[I-]` (some centres not stated): the half-life in series [1] was determined as 1 min; in [2], 0.7 min; in series [13] it was 44.4 min; in series [14] it was 14.7 min; in series [15], 3.9 min; in [16], 2.9 min.

On to `COc1cccc(OC)c1C(=O)NC1C(=O)N2C1SC(C)(C)[C@@H]2C(=O)OCOC(=O)c1ccc[n+](C)c1.[I-]` (some centres not stated), for which the T1/2 entry in [17] and in series [18] was “Insoluble” each time. Also, the half-life in series [1] is 1.1 min; in series [2], 1 min; in [13] it was 58.6 min; in series [14] it was 12 min; in [15], 3.6 min; in series [16], 2 min. This compound also showed a half-life in [19] of 1 min.

As to `Cc1onc(-c2ccccc2Cl)c1C(=O)NC1C(=O)N2C1SC(C)(C)[C@@H]2C(=O)[O-].[Na+]` (some centres not stated), the Log k in series [9] is 2.097.

As for `Cc1onc(-c2ccccc2)c1C(=O)NC1C(=O)N2C1SC(C)(C)[C@@H]2C(=O)OCOC(=O)C1=CN(C)C=CC1` (some centres not stated), the half-life in series [20] amounted to 7.5 min; in series [21], 23.7 min; in [1], 5.4 min; in series [2] it was 1.1 min; in [3], 249 min; in [4], 277 min. Moreover, the half-life turned out to be 196 min in series [5], 172 min in [6] and 100 min in [8]. In addition, in series [7], the ko was 0.48 M⁻¹ s⁻¹. Besides, the Concentration was determined as 0.3 µg/mL in [22]; 4.6 µg/mL in series [23]; 0.3 µg/mL in [24]; 2.2 µg/mL in series [25]; 26.2 µg/mL in [12]; 2.1 µg/mL in series [26]. In addition, the Log k in series [9] is on record as 2.82.

As for `COc1cccc(OC)c1C(=O)N[C@@H]1C(=O)N2[C@@H]1SC(C)(C)[C@@H]2C(=O)[O-].[Na+]`, the Log k in series [9] is given as 0.658.

Turning to `COc1cccc(OC)c1C(=O)NC1C(=O)N2C1SC(C)(C)[C@@H]2C(=O)OCOC(=O)C1=CN(C)C=CC1` (some centres not stated), the half-life in series [20] is 116 min; in series [21] it was 10.7 min; in series [1], 8 min; in series [2] it was 0.2 min; in series [27], 130 min; in series [28], 238 min. In addition, the figures for the half-life in series [29], in series [6] and in [8] were 134 min, 103 min and 55.7 min, respectively. Moreover, the ko in [7] stood at 0.701 M⁻¹ s⁻¹. In addition, the Log k in series [9] was 2.28.

In the case of `Cc1onc(-c2c(Cl)cccc2Cl)c1C(=O)NC1C(=O)N2C1SC(C)(C)[C@@H]2C(=O)OCOC(=O)C1=CN(C)C=CC1` (some centres not stated), the half-life turned out to be 12.6 min in series [1]; 4.1 min in series [2]; 464 min in series [3]; 1010 min in series [4]; 1030 min in series [5]; 932 min in [6]. The same compound displayed a half-life in series [8] of 598 min. For the same compound, the ko in series [7] was 0.23 M⁻¹ s⁻¹. For the same compound, the Log k in series [9] is listed as 3.41.

Regarding `Cc1onc(-c2ccccc2Cl)c1C(=O)NC1C(=O)N2C1SC(C)(C)[C@@H]2C(=O)OCOC(=O)c1ccc[n+](C)c1.[I-]` (some centres not stated), the half-life in series [1] was 1.1 min; in series [2], 0.6 min; in series [13] it was 56 min; in series [14] it was 11.3 min; in series [15], 3.5 min; in [16] it was 2.1 min. Besides, the half-life in [19] was 1 min.

`Cc1onc(-c2ccccc2)c1C(=O)NC1C(=O)N2C1SC(C)(C)[C@@H]2C(=O)OCOC(=O)c1ccc[n+](C)c1.[I-]` (some centres not stated): the half-life in series [1] came to 1.2 min; in series [2], 0.7 min; in series [13], 49 min; in series [14], 10.3 min; in series [15], 3.4 min; in series [16], 1.9 min. Also, in [19], the half-life amounted to 1.1 min.

Consider `Cc1onc(-c2c(Cl)cccc2Cl)c1C(=O)NC1C(=O)N2C1SC(C)(C)[C@@H]2C(=O)[O-].[Na+]` (some centres not stated), for which the Log k in [9] is 2.435.
